Reference: ChEMBL document CHEMBL4145652, “Chemoenzymatic Synthesis and Pharmacological Characterization of Functionalized Aspartate Analogues As Novel Excitatory Amino Acid Transporter Inhibitors” (J Med Chem, 2018)
Activity calls are given as the source filed them. The rule behind the calls is not given here.

Experiments:
Format in all cases: cell-based
[1] = target: T1, Excitatory amino acid transporter 3 (Homo sapiens) (UniProt P43005); assay: Potency index, ratio of IC50 for DL-TBOA to IC50 for test compound for inhibition of human EAAT3 expressed in HEK293 cells assessed as reduction in [3H]-D-Asp uptake incubated for 4 mins by scintillation counting method
T1 sequence (whole entry): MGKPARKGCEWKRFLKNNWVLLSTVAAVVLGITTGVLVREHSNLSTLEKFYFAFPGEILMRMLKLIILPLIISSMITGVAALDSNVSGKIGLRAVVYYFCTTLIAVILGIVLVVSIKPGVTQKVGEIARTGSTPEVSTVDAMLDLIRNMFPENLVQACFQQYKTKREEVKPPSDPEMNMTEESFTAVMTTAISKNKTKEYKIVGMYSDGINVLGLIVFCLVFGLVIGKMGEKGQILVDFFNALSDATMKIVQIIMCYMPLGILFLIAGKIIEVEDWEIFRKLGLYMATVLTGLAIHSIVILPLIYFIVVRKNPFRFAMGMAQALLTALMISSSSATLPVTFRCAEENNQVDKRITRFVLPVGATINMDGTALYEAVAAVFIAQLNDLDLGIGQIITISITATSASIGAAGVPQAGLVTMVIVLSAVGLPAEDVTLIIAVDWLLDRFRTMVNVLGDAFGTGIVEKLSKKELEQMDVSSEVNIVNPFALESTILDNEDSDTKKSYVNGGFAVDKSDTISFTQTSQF
Outline: (§1)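 Stable HEK293 lines expressing human transporter, plated on poly-D-lysine 16–24 h before assay. Washed cells were given HBSS/20 mM HEPES/1 mM CaCl2/1 mM MgCl2, pH 7.4, with 100 nM [3H]-D-Asp plus graded inhibitor for 4 min at 37 °C. Nonspecific uptake was taken with 3 mM L-Glu. IC50 came from a Hill fit; index = DL-TBOA IC50 ÷ test IC50. Three or four independent runs in duplicate.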

[2] = target: T2, Excitatory amino acid transporter 1 (Homo sapiens, UniProt P43003); assay: Potency index, ratio of IC50 for WAY-213613 to IC50 for test compound for inhibition of human EAAT1 expressed in HEK293 cells assessed as reduction in [3H]-D-Asp uptake incubated for 4 mins by scintillation counting method
T2 sequence (P43003 whole entry): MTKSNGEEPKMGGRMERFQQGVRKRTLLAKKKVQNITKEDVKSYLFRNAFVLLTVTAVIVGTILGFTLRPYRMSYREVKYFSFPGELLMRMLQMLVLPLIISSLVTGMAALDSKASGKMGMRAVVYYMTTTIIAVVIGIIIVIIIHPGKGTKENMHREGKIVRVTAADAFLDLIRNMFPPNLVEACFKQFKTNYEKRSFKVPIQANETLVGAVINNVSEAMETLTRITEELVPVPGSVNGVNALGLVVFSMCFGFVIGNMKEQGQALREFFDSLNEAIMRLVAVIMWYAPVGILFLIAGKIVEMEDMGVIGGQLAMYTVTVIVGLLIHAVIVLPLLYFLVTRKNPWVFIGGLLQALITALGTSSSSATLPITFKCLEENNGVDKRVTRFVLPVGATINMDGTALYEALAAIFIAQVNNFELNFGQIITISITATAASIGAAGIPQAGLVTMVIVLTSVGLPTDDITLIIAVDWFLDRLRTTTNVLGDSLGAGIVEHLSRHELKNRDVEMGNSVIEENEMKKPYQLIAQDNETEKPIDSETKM

[3] = target: T3, Excitatory amino acid transporter 4 (Rattus norvegicus) (UniProt O35921); assay: Potency index, ratio of IC50 for DL-TBOA to IC50 for test compound for inhibition of rat EAAT4 expressed in tsA201 cells assessed as reduction in [3H]-D-Asp uptake incubated for 4 mins by scintillation counting method
T3 sequence (whole entry): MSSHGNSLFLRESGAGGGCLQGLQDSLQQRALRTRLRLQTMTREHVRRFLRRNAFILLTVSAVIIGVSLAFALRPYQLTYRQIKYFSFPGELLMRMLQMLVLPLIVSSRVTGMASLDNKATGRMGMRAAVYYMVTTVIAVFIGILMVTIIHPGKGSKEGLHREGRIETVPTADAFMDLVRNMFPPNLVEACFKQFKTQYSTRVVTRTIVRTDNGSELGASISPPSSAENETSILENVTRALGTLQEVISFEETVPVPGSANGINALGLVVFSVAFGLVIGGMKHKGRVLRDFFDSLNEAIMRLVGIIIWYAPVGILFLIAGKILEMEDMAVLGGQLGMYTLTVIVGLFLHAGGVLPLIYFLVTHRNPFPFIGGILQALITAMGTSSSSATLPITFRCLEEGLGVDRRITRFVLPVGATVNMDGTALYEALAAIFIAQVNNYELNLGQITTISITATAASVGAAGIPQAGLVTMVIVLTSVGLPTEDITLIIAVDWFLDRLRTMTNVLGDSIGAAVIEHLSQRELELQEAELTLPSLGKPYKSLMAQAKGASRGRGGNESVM
Outline: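 Stable rat EAAT4 tsA201 line induced with 1 µg/mL tetracycline on plating, 16–24 h before assay. Uptake used 100 nM [3H]-D-Asp with graded inhibitor in HEPES-buffered HBSS, pH 7.4, for 4 min at 37 °C. 3 mM L-Glu defined nonspecific uptake. Scintillation counts were Hill-fitted for IC50; index = DL-TBOA IC50 ÷ test IC50. Three or four independent runs in duplicate.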

[4] = target: T4, Excitatory amino acid transporter 4 (Rattus norvegicus, UniProt O35921); assay: Inhibition of rat EAAT4 expressed in tsA201 cells assessed as reduction in [3H]-D-Asp uptake incubated for 4 mins by scintillation counting method; conditions: read-out: IC50
T4 sequence (O35921 whole entry): T3 sequence (whole entry)
Outline: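 Rat EAAT4 stably expressed in tsA201 cells, induced with 1 μg/mL tetracycline during overnight plating. [3H]-D-Asp (100 nM) uptake with graded compound concentrations ran for 4 min at 37 °C in HEPES-buffered HBSS, pH 7.4. Uptake was linear at this time. Nonspecific uptake was defined by 3 mM L-Glu. Read-out by scintillation counting. IC50 came from a Hill-equation fit. Three or four independent assays in duplicate.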

[5] = target: T5, Excitatory amino acid transporter 2 (Homo sapiens, UniProt P43004); assay: Inhibition of human EAAT2 expressed in HEK293 cells assessed as reduction in [3H]-D-Asp uptake incubated for 4 mins by scintillation counting method; conditions: read-out: IC50
T5 sequence (P43004 whole entry): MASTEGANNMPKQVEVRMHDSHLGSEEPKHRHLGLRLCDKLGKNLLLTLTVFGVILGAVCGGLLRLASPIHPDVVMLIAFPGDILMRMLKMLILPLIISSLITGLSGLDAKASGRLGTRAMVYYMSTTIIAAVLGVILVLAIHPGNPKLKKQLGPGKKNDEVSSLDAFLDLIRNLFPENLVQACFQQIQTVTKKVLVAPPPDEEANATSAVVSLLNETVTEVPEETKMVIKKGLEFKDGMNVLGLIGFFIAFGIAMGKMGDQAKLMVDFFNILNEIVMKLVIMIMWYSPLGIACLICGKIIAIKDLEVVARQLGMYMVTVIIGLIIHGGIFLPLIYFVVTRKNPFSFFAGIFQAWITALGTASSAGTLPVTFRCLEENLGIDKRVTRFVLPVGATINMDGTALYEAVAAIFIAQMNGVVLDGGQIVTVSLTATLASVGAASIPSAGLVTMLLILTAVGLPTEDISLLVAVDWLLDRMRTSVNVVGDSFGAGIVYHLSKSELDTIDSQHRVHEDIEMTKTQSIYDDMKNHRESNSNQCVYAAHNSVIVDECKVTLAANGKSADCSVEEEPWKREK
Outline: (§2)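 HEK293 cells stably expressing human EAAT1, EAAT2 or EAAT3 were plated 16–24 h before the assay. Cells were washed and incubated with 100 nM [3H]-D-Asp plus graded compound concentrations in HBSS/20 mM HEPES/CaCl2/MgCl2, pH 7.4, for 4 min at 37 °C. Uptake was in the linear range at this time. Nonspecific uptake was defined with 3 mM L-Glu. Cells were washed ice-cold and counted by scintillation. IC50 came from a Hill-equation fit. Three or four independent assays in duplicate.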

[6] = target: T1, Excitatory amino acid transporter 3 (Homo sapiens); assay: Potency index, ratio of IC50 for WAY-213613 to IC50 for test compound for inhibition of human EAAT3 expressed in HEK293 cells assessed as reduction in [3H]-D-Asp uptake incubated for 4 mins by scintillation counting method
[7] = target: T6, Excitatory amino acid transporter 3 (Homo sapiens, UniProt P43005); assay: Inhibition of human EAAT3 expressed in HEK293 cells assessed as reduction in [3H]-D-Asp uptake incubated for 4 mins by scintillation counting method
T6 sequence (P43005 whole entry): T1 sequence (whole entry)
Outline: as §2, with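 “time.” for “time. Nonspecific uptake was defined with 3 mM L-Glu.”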

[8] = target: T2, Excitatory amino acid transporter 1; assay: Inhibition of human EAAT1 expressed in HEK293 cells assessed as reduction in [3H]-D-Asp uptake incubated for 4 mins by scintillation counting method
Outline: as §2, with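 “time.” for “time. Nonspecific uptake was defined with 3 mM L-Glu.”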

[9] = target: T5, Excitatory amino acid transporter 2; assay: Potency index, ratio of IC50 for DL-TBOA to IC50 for test compound for inhibition of human EAAT2 expressed in HEK293 cells assessed as reduction in [3H]-D-Asp uptake incubated for 4 mins by scintillation counting method; outline: as §1
[10] = target: T2, Excitatory amino acid transporter 1; assay: Potency index, ratio of IC50 for DL-TBOA to IC50 for test compound for inhibition of human EAAT1 expressed in HEK293 cells assessed as reduction in [3H]-D-Asp uptake incubated for 4 mins by scintillation counting method; outline: as §1
[11] = target: T3, Excitatory amino acid transporter 4 (Rattus norvegicus); assay: Potency index, ratio of IC50 for WAY-213613 to IC50 for test compound for inhibition of rat EAAT4 expressed in tsA201 cells assessed as reduction in [3H]-D-Asp uptake incubated for 4 mins by scintillation counting method
[12] = target: T5, Excitatory amino acid transporter 2; assay: Potency index, ratio of IC50 for WAY-213613 to IC50 for test compound for inhibition of human EAAT2 expressed in HEK293 cells assessed as reduction in [3H]-D-Asp uptake incubated for 4 mins by scintillation counting method
[13] = target: T5, Excitatory amino acid transporter 2; assay: Potency index, ratio of IC50 for NBI59159 to IC50 for test compound for inhibition of human EAAT2 expressed in HEK293 cells assessed as reduction in [3H]-D-Asp uptake incubated for 4 mins by scintillation counting method
[14] = target: T1, Excitatory amino acid transporter 3 (Homo sapiens); assay: Potency index, ratio of IC50 for NBI59159 to IC50 for test compound for inhibition of human EAAT3 expressed in HEK293 cells assessed as reduction in [3H]-D-Asp uptake incubated for 4 mins by scintillation counting method
[15] = target: T2, Excitatory amino acid transporter 1; assay: Potency index, ratio of IC50 for NBI59159 to IC50 for test compound for inhibition of human EAAT1 expressed in HEK293 cells assessed as reduction in [3H]-D-Asp uptake incubated for 4 mins by scintillation counting method
[16] = target: T2, Excitatory amino acid transporter 1; assay: Substrate activity at human EAAT1 expressed in HEK293 cells assessed as increase in fluorescence level at 300 uM incubated for 30 mins by fluorescence-based FLIPR membrane potential blue assay
Outline: (§3)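 Human EAAT1-, EAAT2- or EAAT3-HEK293 cells were loaded with FMP dye (0.5 mg/mL) in Na+-containing HEPES buffer, pH 7.4, for 30 min at 37 °C. Test compound was then added alone to an assay concentration of 300 μM. Fluorescence (ex 525/em 565 nm) was recorded before addition and up to 90 s after. Three independent experiments in triplicate.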

[17] = target: T1, Excitatory amino acid transporter 3 (Homo sapiens); assay: Inhibition of human EAAT3 expressed in HEK293 cells assessed as reduction in EC80 L-glutamate-induced response at 300 uM pre-incubated before L-glutamate addition by fluorescence-based FLIPR membrane potential blue assay
Outline: (§4)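 Stably transfected HEK293 cells expressing human EAAT1, EAAT2 or EAAT3, plated the day before on poly-D-lysine-coated plates. Cells were loaded with FMP dye (0.5 mg/mL) in NaCl/KCl/HEPES/glucose buffer, pH 7.4, for 30 min at 37 °C, with test compound at 300 μM present. L-Glu at its EC80 for each transporter was then added. Emission at 565 nm (excitation 525 nm) was read up to 90 s. Three independent experiments in triplicate.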

[18] = target: T2, Excitatory amino acid transporter 1; assay: Inhibition of human EAAT1 expressed in HEK293 cells assessed as reduction in EC80 L-glutamate-induced response at 300 uM pre-incubated before L-glutamate addition by fluorescence-based FLIPR membrane potential blue assay; outline: as §4
[19] = target: T5, Excitatory amino acid transporter 2; assay: Inhibition of human EAAT2 expressed in HEK293 cells assessed as reduction in EC80 L-glutamate-induced response at 300 uM co-applied with L-glutamate addition by fluorescence-based FLIPR membrane potential blue assay
[20] = target: T5, Excitatory amino acid transporter 2; assay: Inhibition of human EAAT2 expressed in HEK293 cells assessed as reduction in EC80 L-glutamate-induced response at 300 uM pre-incubated before L-glutamate addition by fluorescence-based FLIPR membrane potential blue assay; outline: as §4
[21] = target: T5, Excitatory amino acid transporter 2; assay: Substrate activity at human EAAT2 expressed in HEK293 cells assessed as increase in fluorescence level at 300 uM incubated for 30 mins by fluorescence-based FLIPR membrane potential blue assay; outline: as §3
[22] = target: T1, Excitatory amino acid transporter 3 (Homo sapiens); assay: Substrate activity at human EAAT3 expressed in HEK293 cells assessed as increase in fluorescence level at 300 uM incubated for 30 mins by fluorescence-based FLIPR membrane potential blue assay; outline: as §3

| IC50 [4] [µM] | IC50 [5] [µM] | IC50 [7] [µM] | IC50 [8] [µM] | Structure (SMILES) | Ratio IC50 [1] | Ratio IC50 [3] | Ratio IC50 [9] | Ratio IC50 [10] | other results |
| --- | --- | --- | --- | --- | --- | --- | --- | --- | --- |
| 0.14 | 0.036 | 0.094 | 0.011 | N[C@H](C(=O)O)[C@H](OCc1ccccc1)C(=O)Nc1ccc(Oc2cc(F)c(F)cc2Br)cc1 | 40 | 16 | 53 | 190 | Ratio IC50 [2]: 78; Ratio IC50 [6]: 20; Ratio IC50 [11]: 11; Ratio IC50 [12]: 2 |
| 3.3 | 0.77 | 1.2 | 1.2 | N[C@H](C(=O)O)[C@H](OCc1cccs1)C(=O)O |  |  |  |  | Activity [16]: inactive; inhibition [17]: Active; inhibition [18]: Active; inhibition [19]: Active; inhibition [20]: Active; Activity [21]: inactive; Activity [22]: inactive |

| Structure (SMILES) | IC50 [4] [µM] | IC50 [5] [µM] | IC50 [7] [µM] | IC50 [8] [µM] | Ratio IC50 [1] | Ratio IC50 [3] | Ratio IC50 [9] | Ratio IC50 [10] | other results |
| --- | --- | --- | --- | --- | --- | --- | --- | --- | --- |
| N[C@H](C(=O)O)[C@H](OCc1ccccc1)C(=O)Nc1ccc2c(c1)Cc1ccccc1-2 | 0.08 | 0.047 | 0.055 | 0.012 | 69 | 29 | 40 | 180 | Ratio IC50 [13]: 30; Ratio IC50 [14]: 1.6; Ratio IC50 [15]: 83 |
